Experimental data taken from ChEMBL document CHEMBL3272297, “Lipophilicity and serotonin agonist activity in a series of 4-substituted mescaline analogues” (J Med Chem, 1977).

Columns and labels:
Ovis aries [1] = organism: Ovis aries; assay: Agonist activity at serotonin receptor in sheep umbilical artery assessed increase of mescaline-induced contraction; assay type: tissue-based
How it was run: (§1)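 Serotonin-receptor agonism measured in an isolated sheep umbilical artery preparation from dose-response curves giving ED50 values. The ratio (mescaline ED50 / compound ED50) is calculated from the data within each experimental series, with mescaline run as a time control. Data are reported over n tissues with the standard error of the geometric mean.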

Ovis aries [2] = organism: Ovis aries; assay: Potency ratio, ratio of mescaline ED50 to compound ED50 for serotonin receptor in sheep umbilical artery assessed increase of mescaline-induced contraction; assay type: tissue-based; how it was run: as §1
[3] = 1-Octanol-water partition coefficient, log P of the compound at pH 8; assay type: physicochemical

Row | Compound | ED50 (Ovis aries [1]) | Ratio ED50 (Ovis aries [2]) | logD [3]
1 | COc1cc(CCN)cc(OC)c1OCc1ccccc1 | 4.6 ×10⁻⁷ M | 3.04 | 2.4
2 | CCCCOc1c(OC)cc(CCN)cc1OC | 1.1 ×10⁻⁶ M | 1.27 | 2.32
3 | CCCOc1c(OC)cc(CCN)cc1OC | 3.8 ×10⁻⁷ M | 3.68 | 1.7
4 | COc1cc(CCN)cc(OC)c1OC(C)C | 5 ×10⁻⁷ M | 2.8 | 1.52
5 | COc1cc(CCN)cc(OC)c1OC [MESCALINE] | 1.4 ×10⁻⁶ M |  | 0.78
6 | COc1cc(CCN)cc(OC)c1Br | 1.85 ×10⁻⁷ M | 7.57 | 2.03
7 | CCOc1c(OC)cc(CCN)cc1OC | 6.8 ×10⁻⁷ M | 2.06 | 1.11
